ChEMBL document CHEMBL1154277, “Discovery of N-substituted pyridinones as potent and selective inhibitors of p38 kinase” (Bioorg Med Chem Lett, 2009)

Columns and labels:
[1] = Inhibition of KHS1 at 10 uM
[2] = target: Ephrin type-B receptor 2 (Homo sapiens) (UniProt P29323); test: Inhibition of EPHB2 at 10 uM
[3] = target: Casein kinase II subunit alpha' (Homo sapiens) (UniProt P19784); test: Inhibition of CK2alpha2 at 10 uM
[4] = target: Serine/threonine-protein kinase PLK3 (Homo sapiens) (UniProt Q9H4B4); test: Inhibition of PLK3 at 10 uM
[5] = target: Tyrosine-protein kinase BTK (Homo sapiens) (UniProt Q06187); test: Inhibition of BTK at 10 uM
Chain of Tyrosine-protein kinase BTK (Homo sapiens) (Q06187 whole entry): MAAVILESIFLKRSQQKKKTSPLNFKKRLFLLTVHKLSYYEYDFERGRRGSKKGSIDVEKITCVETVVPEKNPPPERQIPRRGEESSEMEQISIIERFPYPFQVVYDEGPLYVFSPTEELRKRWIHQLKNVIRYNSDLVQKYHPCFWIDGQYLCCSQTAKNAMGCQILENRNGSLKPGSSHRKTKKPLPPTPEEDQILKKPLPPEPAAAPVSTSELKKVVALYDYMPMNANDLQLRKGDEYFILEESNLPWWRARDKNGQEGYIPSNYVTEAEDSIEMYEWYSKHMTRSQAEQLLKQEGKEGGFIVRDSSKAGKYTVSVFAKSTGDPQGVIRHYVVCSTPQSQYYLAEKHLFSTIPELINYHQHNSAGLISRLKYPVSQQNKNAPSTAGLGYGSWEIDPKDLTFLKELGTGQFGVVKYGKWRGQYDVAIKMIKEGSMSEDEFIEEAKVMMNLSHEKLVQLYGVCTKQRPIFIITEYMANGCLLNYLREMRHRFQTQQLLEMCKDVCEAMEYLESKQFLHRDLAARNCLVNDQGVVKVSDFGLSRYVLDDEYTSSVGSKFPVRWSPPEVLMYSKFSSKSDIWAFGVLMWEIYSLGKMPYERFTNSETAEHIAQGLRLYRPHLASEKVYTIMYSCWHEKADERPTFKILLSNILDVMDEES

[6] = target: T1, Mitogen-activated protein kinase 14 (Homo sapiens, UniProt Q16539); test: Inhibition of p38alpha
T1 sequence (Q16539 whole entry): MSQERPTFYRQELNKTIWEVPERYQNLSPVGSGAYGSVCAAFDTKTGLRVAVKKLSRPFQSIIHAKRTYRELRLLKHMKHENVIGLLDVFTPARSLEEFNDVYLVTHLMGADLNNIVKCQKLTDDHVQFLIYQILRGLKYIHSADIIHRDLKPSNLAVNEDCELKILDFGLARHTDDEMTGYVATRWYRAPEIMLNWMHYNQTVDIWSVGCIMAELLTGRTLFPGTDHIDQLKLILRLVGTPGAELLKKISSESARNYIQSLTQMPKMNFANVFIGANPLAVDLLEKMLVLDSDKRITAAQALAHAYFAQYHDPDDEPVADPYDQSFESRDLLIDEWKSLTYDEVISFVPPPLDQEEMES

[7] = target: Maternal embryonic leucine zipper kinase (Homo sapiens) (UniProt Q14680); test: Inhibition of MELK at 10 uM
[8] = target: MAP/microtubule affinity-regulating kinase 3 (Homo sapiens) (UniProt P27448); test: Inhibition of MARK3 at 10 uM
[9] = target: Dual specificity mitogen-activated protein kinase kinase 2 (Homo sapiens) (UniProt P36507); test: Inhibition of MEK2 at 10 uM
[10] = target: Tyrosine-protein kinase Blk (Homo sapiens) (UniProt P51451); test: Inhibition of BLK at 10 uM
[11] = target: Casein kinase I isoform gamma-3 (Homo sapiens) (UniProt Q9Y6M4); test: Inhibition of CK1gamma3 at 10 uM
[12] = Metabolic stability in human liver microsomes assessed as compound remaining at 2 uM after 45 mins by LC/MS analysis; format: ADME, Microsome; conditions: read-out: Stability
[13] = target: Receptor tyrosine-protein kinase erbB-4 (Homo sapiens) (UniProt Q15303); test: Inhibition of ERBB4 at 10 uM
[14] = target: AMP-activated protein kinase, AMPK (Homo sapiens) (UniProt P54646+O43741+P54619+Q9UGJ0+Q9Y478+Q13131+Q9UGI9); test: Inhibition of AMPK alpha-2/beta-1/gamma-1 at 10 uM; format: protein-complex assay
[15] = target: Tyrosine-protein kinase Srms (Homo sapiens) (UniProt Q9H3Y6); test: Inhibition of SRMS at 10 uM
[16] = target: Tyrosine-protein kinase ABL2 (Homo sapiens) (UniProt P42684); test: Inhibition of ABL2 at 10 uM
[17] = target: Ribosomal protein S6 kinase alpha-1 (Homo sapiens) (UniProt Q15418); test: Inhibition of RSK1 at 10 uM
[18] = target: Serine/threonine-protein kinase D2 (Homo sapiens) (UniProt Q9BZL6); test: Inhibition of PKD2 at 10 uM
[19] = target: Serine/threonine-protein kinase mTOR (Homo sapiens) (UniProt P42345); test: Inhibition of mTOR at 10 uM
[20] = system: Hepatocyte growth factor receptor (Homo sapiens), P08581 [M1250T]; test: Inhibition of MET M1250T (mutant) at 10 uM
[21] = target: Tyrosine-protein kinase receptor UFO (Homo sapiens) (UniProt P30530); test: Inhibition of AXL at 10 uM
Chain of Tyrosine-protein kinase receptor UFO (Homo sapiens) (P30530 whole entry): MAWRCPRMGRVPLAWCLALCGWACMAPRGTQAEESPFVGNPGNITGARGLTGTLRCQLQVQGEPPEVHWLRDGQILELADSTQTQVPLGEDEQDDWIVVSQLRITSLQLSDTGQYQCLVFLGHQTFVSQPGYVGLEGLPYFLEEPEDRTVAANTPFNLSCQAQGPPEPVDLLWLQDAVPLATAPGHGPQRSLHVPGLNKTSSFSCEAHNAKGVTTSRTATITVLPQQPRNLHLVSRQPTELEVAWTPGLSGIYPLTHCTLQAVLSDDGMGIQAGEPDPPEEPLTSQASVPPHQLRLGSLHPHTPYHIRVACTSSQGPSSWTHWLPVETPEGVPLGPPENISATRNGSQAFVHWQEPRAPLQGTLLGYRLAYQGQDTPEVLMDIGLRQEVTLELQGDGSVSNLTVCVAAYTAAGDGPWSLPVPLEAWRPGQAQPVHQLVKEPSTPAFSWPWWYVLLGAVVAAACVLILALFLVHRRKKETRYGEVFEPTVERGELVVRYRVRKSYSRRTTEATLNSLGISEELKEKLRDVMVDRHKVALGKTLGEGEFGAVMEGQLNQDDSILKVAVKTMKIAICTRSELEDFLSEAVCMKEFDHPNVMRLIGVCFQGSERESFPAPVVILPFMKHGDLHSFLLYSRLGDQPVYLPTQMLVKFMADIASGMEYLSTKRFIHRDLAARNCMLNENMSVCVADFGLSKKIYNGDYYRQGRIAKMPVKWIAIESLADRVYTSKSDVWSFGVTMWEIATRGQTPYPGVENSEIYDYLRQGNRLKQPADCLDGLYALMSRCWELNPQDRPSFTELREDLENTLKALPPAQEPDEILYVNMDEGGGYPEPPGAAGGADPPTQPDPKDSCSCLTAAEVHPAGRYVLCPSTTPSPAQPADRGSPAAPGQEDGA

[22] = target: Tyrosine-protein kinase ZAP-70 (Homo sapiens) (UniProt P43403); test: Inhibition of ZAP70 at 10 uM
[23] = target: Dual specificity protein kinase CLK3 (Homo sapiens) (UniProt P49761); test: Inhibition of CLK3 at 10 uM
Chain of Dual specificity protein kinase CLK3 (Homo sapiens) (P49761 whole entry, looked up): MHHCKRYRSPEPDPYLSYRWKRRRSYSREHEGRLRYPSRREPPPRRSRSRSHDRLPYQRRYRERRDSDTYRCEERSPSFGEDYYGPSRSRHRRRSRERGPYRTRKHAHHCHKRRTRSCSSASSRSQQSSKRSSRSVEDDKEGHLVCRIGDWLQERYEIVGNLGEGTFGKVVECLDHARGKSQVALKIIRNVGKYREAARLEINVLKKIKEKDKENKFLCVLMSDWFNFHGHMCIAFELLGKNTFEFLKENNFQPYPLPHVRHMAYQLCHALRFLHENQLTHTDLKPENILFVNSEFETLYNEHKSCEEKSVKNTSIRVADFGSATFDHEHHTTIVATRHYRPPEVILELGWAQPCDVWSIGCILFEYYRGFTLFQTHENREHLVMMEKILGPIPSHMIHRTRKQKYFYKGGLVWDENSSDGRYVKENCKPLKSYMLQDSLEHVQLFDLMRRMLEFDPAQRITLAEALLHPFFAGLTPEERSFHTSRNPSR

[24] = target: Serine/threonine-protein kinase 24 (Homo sapiens) (UniProt Q9Y6E0); test: Inhibition of MST3 at 10 uM
[25] = system: Tyrosine-protein kinase ABL1 (Homo sapiens), P00519 [T315I]; test: Inhibition of ABL1 T315I (mutant) at 10 uM
[26] = target: Ribosomal protein S6 kinase alpha-2 (Homo sapiens) (UniProt Q15349); test: Inhibition of RSK3 at 10 uM
[27] = system: Tyrosine-protein kinase ABL1 (Homo sapiens), P00519 [G250E]; test: Inhibition of ABL1 G250E (mutant) at 10 uM
[28] = target: Calcium/calmodulin-dependent protein kinase type 1 (Homo sapiens) (UniProt Q14012); test: Inhibition of CAMK1 at 10 uM
Rattus norvegicus = test: Antiinflammatory activity in Lewis rat assessed as inhibition of LPS-induced TNFalpha release at 5 mg/kg administered before LPS challenge and measured after 4 hrs by ELISA; format: functional
Method in brief: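 Rat LPS challenge. The compound was given at –4 h relative to LPS, at the dose in mg/kg shown for each line. Read-out is percent inhibition of TNFα.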

[29] = Inhibition of SRC N1 at 10 uM
[30] = target: Activin receptor type-1B (Homo sapiens) (UniProt P36896); test: Inhibition of ALK4 at 10 uM
[31] = target: Vascular endothelial growth factor receptor 3 (Homo sapiens) (UniProt P35916); test: Inhibition of FLT4 at 10 uM
[32] = target: Misshapen-like kinase 1 (Homo sapiens) (UniProt Q8N4C8); test: Inhibition of MINK1 at 10 uM
Chain of Misshapen-like kinase 1 (Homo sapiens) (Q8N4C8 whole entry, looked up): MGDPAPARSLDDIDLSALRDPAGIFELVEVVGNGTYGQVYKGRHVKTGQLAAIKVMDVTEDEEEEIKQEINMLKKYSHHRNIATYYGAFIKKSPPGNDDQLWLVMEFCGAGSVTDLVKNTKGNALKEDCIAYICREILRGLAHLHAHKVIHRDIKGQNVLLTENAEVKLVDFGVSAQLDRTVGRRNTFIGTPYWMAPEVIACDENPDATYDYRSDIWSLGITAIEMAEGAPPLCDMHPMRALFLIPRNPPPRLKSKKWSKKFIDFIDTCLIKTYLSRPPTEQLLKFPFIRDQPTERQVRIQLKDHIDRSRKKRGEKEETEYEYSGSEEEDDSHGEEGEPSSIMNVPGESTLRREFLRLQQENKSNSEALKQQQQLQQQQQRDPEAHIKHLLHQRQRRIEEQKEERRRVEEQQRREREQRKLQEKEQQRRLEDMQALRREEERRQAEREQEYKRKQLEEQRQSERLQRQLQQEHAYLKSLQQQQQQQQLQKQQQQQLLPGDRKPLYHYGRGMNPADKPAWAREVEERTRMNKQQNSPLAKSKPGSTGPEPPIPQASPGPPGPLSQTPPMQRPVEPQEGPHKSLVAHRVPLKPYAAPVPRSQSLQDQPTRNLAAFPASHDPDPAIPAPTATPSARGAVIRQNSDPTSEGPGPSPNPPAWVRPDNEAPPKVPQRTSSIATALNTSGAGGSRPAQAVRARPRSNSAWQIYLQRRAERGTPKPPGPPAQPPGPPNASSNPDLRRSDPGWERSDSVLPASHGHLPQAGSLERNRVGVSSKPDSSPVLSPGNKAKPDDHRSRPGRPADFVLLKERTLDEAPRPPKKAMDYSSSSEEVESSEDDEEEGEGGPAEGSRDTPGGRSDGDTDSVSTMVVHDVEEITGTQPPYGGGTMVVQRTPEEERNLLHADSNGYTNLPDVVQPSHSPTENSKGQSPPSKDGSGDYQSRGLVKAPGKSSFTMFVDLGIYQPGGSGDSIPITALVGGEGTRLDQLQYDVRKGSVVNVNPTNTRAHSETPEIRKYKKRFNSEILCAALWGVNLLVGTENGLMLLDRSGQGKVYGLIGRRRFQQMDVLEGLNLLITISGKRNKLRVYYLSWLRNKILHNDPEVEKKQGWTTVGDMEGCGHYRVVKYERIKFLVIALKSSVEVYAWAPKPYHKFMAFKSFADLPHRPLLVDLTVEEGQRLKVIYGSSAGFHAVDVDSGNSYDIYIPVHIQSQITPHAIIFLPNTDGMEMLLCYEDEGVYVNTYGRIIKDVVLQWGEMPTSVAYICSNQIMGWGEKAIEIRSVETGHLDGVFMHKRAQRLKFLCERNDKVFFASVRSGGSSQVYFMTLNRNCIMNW

[33] = target: Calcium/calmodulin-dependent protein kinase type II subunit alpha (Homo sapiens) (UniProt Q9UQM7); test: Inhibition of CAMK2alpha at 10 uM
[34] = target: Serine/threonine-protein kinase Chk2 (Homo sapiens) (UniProt O96017); test: Inhibition of CHK2 at 10 uM
[35] = target: Tyrosine-protein kinase JAK2 (Homo sapiens) (UniProt O60674); test: Inhibition of JAK2 at 10 uM
[36] = target: Mitogen-activated protein kinase kinase kinase kinase 4 (Homo sapiens) (UniProt O95819); test: Inhibition of HGK at 10 uM
[37] = target: Serine/threonine-protein kinase Nek7 (Homo sapiens) (UniProt Q8TDX7); test: Inhibition of NEK7 at 10 uM
Chain of Serine/threonine-protein kinase Nek7 (Homo sapiens) (Q8TDX7 whole entry, looked up): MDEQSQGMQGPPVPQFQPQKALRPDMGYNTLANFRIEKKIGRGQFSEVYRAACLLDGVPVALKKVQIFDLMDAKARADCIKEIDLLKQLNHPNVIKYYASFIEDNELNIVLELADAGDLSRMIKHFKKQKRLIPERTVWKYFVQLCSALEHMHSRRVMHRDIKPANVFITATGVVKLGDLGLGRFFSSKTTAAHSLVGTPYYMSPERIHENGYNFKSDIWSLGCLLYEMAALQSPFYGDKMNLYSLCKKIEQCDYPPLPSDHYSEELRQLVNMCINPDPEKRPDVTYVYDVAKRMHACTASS

[38] = target: Ephrin type-A receptor 3 (Homo sapiens) (UniProt P29320); test: Inhibition of EPHA3 at 10 uM
[39] = target: Phosphorylase b kinase gamma catalytic chain, skeletal muscle/heart isoform (Homo sapiens) (UniProt Q16816); test: Inhibition of PHKgamma1 at 10 uM
[40] = target: Serine/threonine-protein kinase 26 (Homo sapiens) (UniProt Q9P289); test: Inhibition of MST4 at 10 uM
[41] = target: Tyrosine-protein kinase Fer (Homo sapiens) (UniProt P16591); test: Inhibition of FER at 10 uM
[42] = target: Fibroblast growth factor receptor 4 (Homo sapiens) (UniProt P22455); test: Inhibition of FGFR4 at 10 uM
[43] = target: Serine/threonine-protein kinase Chk1 (Homo sapiens) (UniProt O14757); test: Inhibition of CHK1 at 10 uM
Chain of Serine/threonine-protein kinase Chk1 (Homo sapiens) (O14757 whole entry): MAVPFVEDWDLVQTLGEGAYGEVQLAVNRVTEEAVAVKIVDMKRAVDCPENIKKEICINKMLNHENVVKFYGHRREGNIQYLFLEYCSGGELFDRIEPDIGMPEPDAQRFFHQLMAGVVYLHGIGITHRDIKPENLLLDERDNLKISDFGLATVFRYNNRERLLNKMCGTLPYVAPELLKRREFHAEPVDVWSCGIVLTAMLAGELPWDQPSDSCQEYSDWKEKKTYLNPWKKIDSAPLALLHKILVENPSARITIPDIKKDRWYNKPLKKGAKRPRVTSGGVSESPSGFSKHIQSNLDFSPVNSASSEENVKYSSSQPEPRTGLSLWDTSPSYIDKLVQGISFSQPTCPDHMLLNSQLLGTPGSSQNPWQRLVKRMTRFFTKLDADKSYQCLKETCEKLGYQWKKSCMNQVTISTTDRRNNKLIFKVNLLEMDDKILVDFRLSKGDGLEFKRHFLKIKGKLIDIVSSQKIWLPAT

[44] = target: Aurora kinase C (Homo sapiens) (UniProt Q9UQB9); test: Inhibition of Aurora C at 10 uM
[45] = target: T1, Mitogen-activated protein kinase 14; test: Inhibition of p38alpha at 10 uM

Chain of Casein kinase II subunit alpha' (Homo sapiens) (P19784 whole entry, looked up): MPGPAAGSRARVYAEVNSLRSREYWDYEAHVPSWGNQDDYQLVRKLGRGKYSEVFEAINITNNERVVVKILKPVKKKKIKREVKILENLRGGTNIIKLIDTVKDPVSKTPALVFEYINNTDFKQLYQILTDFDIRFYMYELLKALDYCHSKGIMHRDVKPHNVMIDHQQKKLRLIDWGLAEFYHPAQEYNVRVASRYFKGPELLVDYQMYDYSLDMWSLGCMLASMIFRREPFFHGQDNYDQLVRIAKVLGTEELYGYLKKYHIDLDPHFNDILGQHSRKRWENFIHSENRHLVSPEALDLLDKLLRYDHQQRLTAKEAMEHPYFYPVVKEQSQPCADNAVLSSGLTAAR

inhibition [1]: < 50%
inhibition [2]: < 50%
inhibition [3]: < 50%
inhibition [4]: < 50%
inhibition [5]: < 50%
IC50 [6]: 59 nM
inhibition [7]: < 50%
inhibition [8]: < 50%
inhibition [9]: < 50%
inhibition [10]: < 50%
inhibition [11]: < 50%
remaining at 0.75 h, 2 µM [12]: 57%
inhibition [13]: < 50%
inhibition [14]: < 50%
inhibition [15]: < 50%
inhibition [16]: < 50%
inhibition [17]: < 50%
inhibition [18]: < 50%
inhibition [19]: < 50%
inhibition [20]: < 50%
inhibition [21]: < 50%
inhibition [22]: < 50%
inhibition [23]: < 50%
inhibition [24]: < 50%
inhibition [25]: < 50%
inhibition [26]: < 50%
inhibition [27]: < 50%
inhibition [28]: < 50%
inhibition [29]: < 50%
inhibition [30]: < 50%
inhibition [31]: < 50%
inhibition [32]: < 50%
inhibition [33]: < 50%
inhibition [34]: < 50%
inhibition [35]: < 50%
inhibition [36]: < 50%
inhibition [37]: < 50%
inhibition [38]: < 50%
inhibition [39]: < 50%
inhibition [40]: < 50%
inhibition [41]: < 50%
inhibition [42]: < 50%
inhibition [43]: < 50%
inhibition [44]: < 50%
inhibition [45]: 100%
Structure (SMILES): Cc1cc(OCc2ccc(F)cc2F)c(Br)c(=O)n1Cc1ccc(CN(C)C)cc1
inhibition in vivo at 5 mg/kg (Rattus norvegicus): 87%
